From ChEMBL document CHEMBL1221233, “4''-O-(omega-Quinolylamino-alkylamino)propionyl derivatives of selected macrolides with the activity against the key erythromycin resistant respiratory pathogens” (2010)
Values after ≈ are worked out from the molar mass of the structure shown.

Assays:
Type in all cases: functional
Staphylococcus aureus [1] = assay: Antibacterial activity against efflux-mediated macrolide-resistance Staphylococcus aureus PK1 by broth microdilution method
How it was run: (§1)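 Staphylococci were grown on Mueller-Hinton agar and then tested by CLSI-guideline broth microdilution against two-fold serial dilutions of compound. The result was recorded as the minimum inhibitory concentration.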

Staphylococcus aureus [2] = assay: Antibacterial activity against inducible resistance to macrolide, licosamide and streptogramin Staphylococcus aureus 90256 by broth microdilution method; how it was run: as §1
Streptococcus pyogenes [3] = assay: Antibacterial activity against efflux-mediated macrolide-resistance Streptococcus pyogenes 2 Finland by broth microdilution method
How it was run: (§2)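 MIC by CLSI broth microdilution. In the streptococcal medium, 5% horse serum replaced lysed blood. Compounds were tested as two-fold serial dilutions. Strains were first grown on Columbia agar with 5% sheep blood. The MIC was read as the lowest concentration inhibiting growth.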

Streptococcus pneumoniae [4] = assay: Antibacterial activity against efflux-mediated macrolide-resistance Streptococcus pneumoniae Ci137 by broth microdilution method; how it was run: as §2
Streptococcus pneumoniae [5] = assay: Antibacterial activity against inducible resistance to macrolide and constitutive resistance to lincosamide Streptococcus pneumoniae 134 GR M by broth microdilution method; how it was run: as §2
Streptococcus pneumoniae [6] = assay: Antibacterial activity against constitutive MLS resistance Streptococcus pneumoniae 58 by broth microdilution method; how it was run: as §2
Streptococcus pyogenes [7] = assay: Antibacterial activity against constitutive MLS resistance sStreptococcus pyogenes 166 GR-Micro by broth microdilution method; how it was run: as §2
Haemophilus influenzae = assay: Antibacterial activity against Haemophilus influenzae ATCC 49247 by broth microdilution method
How it was run: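 MIC by broth microdilution following CLSI guidelines, expressed in units of lg/mL. Twofold dilutions prepared in 96-well plates. H. influenzae grown on Mueller-Hinton chocolate agar before testing.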

| SMILES | MIC (Staphylococcus aureus [1]) | MIC (Staphylococcus aureus [2]) | MIC (Streptococcus pyogenes [3]) | MIC (Streptococcus pneumoniae [4]) | MIC (Streptococcus pneumoniae [5]) | MIC (Streptococcus pneumoniae [6]) | MIC (Streptococcus pyogenes [7]) | MIC (Haemophilus influenzae) |
| --- | --- | --- | --- | --- | --- | --- | --- | --- |
| CC[C@H]1OC(=O)[C@H](C)[C@@H](O[C@H]2C[C@@](C)(OC)[C@@H](OC(=O)CCNCCCCNc3ccc4c(=O)c(C(=O)O)cn(C)c4c3)[C@H](C)O2)[C@H](C)[C@@H](O[C@@H]2O[C@H](C)C[C@H](N(C)C)[C@H]2O)[C@](C)(O)C[C@@H](C)CN(C)[C@H](C)[C@@H](O)[C@]1(C)O | 8 µg/mL (≈ 7.32 µM) | > 64 µg/mL | 4 µg/mL (≈ 3.66 µM) | 2 µg/mL (≈ 1.83 µM) | 32 µg/mL (≈ 29.3 µM) | 32 µg/mL (≈ 29.3 µM) | 8 µg/mL (≈ 7.32 µM) | 16 µg/mL (≈ 14.6 µM) |
| CC[C@H]1OC(=O)[C@H](C)[C@@H](O[C@H]2C[C@@](C)(OC)[C@@H](OC(=O)CCNCCCCNc3ccc4c(=O)c(C(=O)O)cn(CC)c4c3)[C@H](C)O2)[C@H](C)[C@@H](O[C@@H]2O[C@H](C)C[C@H](N(C)C)[C@H]2O)[C@](C)(O)C[C@@H](C)CN(C)[C@H](C)[C@@H](O)[C@]1(C)O | 4 µg/mL (≈ 3.62 µM) | > 32 µg/mL | 8 µg/mL (≈ 7.23 µM) | 1 µg/mL (≈ 0.904 µM) | 8 µg/mL (≈ 7.23 µM) | 2 µg/mL (≈ 1.81 µM) | 8 µg/mL (≈ 7.23 µM) | > 32 µg/mL |
| CC[C@H]1OC(=O)[C@H](C)[C@@H](O[C@H]2C[C@@](C)(OC)[C@@H](OC(=O)CCNCCCCNc3ccc4c(=O)c(C(=O)O)cn(C5CC5)c4c3)[C@H](C)O2)[C@H](C)[C@@H](O[C@@H]2O[C@H](C)C[C@H](N(C)C)[C@H]2O)[C@](C)(O)C[C@@H](C)CN(C)[C@H](C)[C@@H](O)[C@]1(C)O | 2 µg/mL (≈ 1.79 µM) | 8 µg/mL (≈ 7.15 µM) | 1 µg/mL (≈ 0.894 µM) | 0.5 µg/mL (≈ 0.447 µM) | 8 µg/mL (≈ 7.15 µM) | 4 µg/mL (≈ 3.58 µM) | 4 µg/mL (≈ 3.58 µM) | 8 µg/mL (≈ 7.15 µM) |
| CC[C@H]1OC(=O)[C@H](C)[C@@H](O[C@H]2C[C@@](C)(OC)[C@@H](OC(=O)CCNCCNc3cc4c(=O)c(C(=O)O)cn(C5CC5)c4cc3Cl)[C@H](C)O2)[C@H](C)[C@@H](O[C@@H]2O[C@H](C)C[C@H](N(C)C)[C@H]2O)[C@](C)(O)C[C@@H](C)CN(C)[C@H](C)[C@@H](O)[C@]1(C)O | 0.25 µg/mL (≈ 0.222 µM) | 0.5 µg/mL (≈ 0.445 µM) | ≤ 0.125 µg/mL | ≤ 0.125 µg/mL | ≤ 0.125 µg/mL | ≤ 0.125 µg/mL | ≤ 0.125 µg/mL | 1 µg/mL (≈ 0.889 µM) |
| CC[C@H]1OC(=O)[C@H](C)[C@@H](O[C@H]2C[C@@](C)(OC)[C@@H](OC(=O)CCNCCNc3cc4c(cc3F)c(=O)c(C(=O)O)cn4C3CC3)[C@H](C)O2)[C@H](C)[C@@H](O[C@@H]2O[C@H](C)C[C@H](N(C)C)[C@H]2O)[C@](C)(O)C[C@@H](C)CN(C)[C@H](C)[C@@H](O)[C@]1(C)O | 0.5 µg/mL (≈ 0.451 µM) | 0.5 µg/mL (≈ 0.451 µM) | 1 µg/mL (≈ 0.902 µM) | 0.25 µg/mL (≈ 0.226 µM) | 1 µg/mL (≈ 0.902 µM) | 0.25 µg/mL (≈ 0.226 µM) | 2 µg/mL (≈ 1.8 µM) | 2 µg/mL (≈ 1.8 µM) |
| CC[C@H]1OC(=O)[C@H](C)[C@@H](O[C@H]2C[C@@](C)(OC)[C@@H](OC(=O)CCNCCNc3cc4c(=O)c(C(=O)OC)cn(C5CC5)c4cc3Cl)[C@H](C)O2)[C@H](C)[C@@H](O[C@@H]2O[C@H](C)C[C@H](N(C)C)[C@H]2O)[C@](C)(O)C[C@@H](C)CN(C)[C@H](C)[C@@H](O)[C@]1(C)O | 8 µg/mL (≈ 7.02 µM) | > 64 µg/mL | ≤ 0.125 µg/mL | ≤ 0.125 µg/mL | ≤ 0.125 µg/mL | ≤ 0.125 µg/mL | ≤ 0.125 µg/mL | 8 µg/mL (≈ 7.02 µM) |
| CC[C@H]1OC(=O)[C@H](C)[C@@H](O[C@H]2C[C@@](C)(OC)[C@@H](OC(=O)CCNCCNc3ccc4c(c3)c(=O)c(C(=O)O)cn4C3CC3)[C@H](C)O2)[C@H](C)[C@@H](O[C@@H]2O[C@H](C)C[C@H](N(C)C)[C@H]2O)[C@](C)(O)C[C@@H](C)CN(C)[C@H](C)[C@@H](O)[C@]1(C)O | 1 µg/mL (≈ 0.917 µM) | 1 µg/mL (≈ 0.917 µM) | ≤ 0.125 µg/mL | ≤ 0.125 µg/mL | ≤ 0.125 µg/mL | ≤ 0.125 µg/mL | ≤ 0.125 µg/mL | 4 µg/mL (≈ 3.67 µM) |
| CC[C@H]1OC(=O)[C@H](C)[C@@H](O[C@H]2C[C@@](C)(OC)[C@@H](OC(=O)CCN(C)CCNc3cc4c(=O)c(C(=O)O)cn(C5CC5)c4cc3Cl)[C@H](C)O2)[C@H](C)[C@@H](O[C@@H]2O[C@H](C)C[C@H](N(C)C)[C@H]2O)[C@](C)(O)C[C@@H](C)CN(C)[C@H](C)[C@@H](O)[C@]1(C)O | 0.5 µg/mL (≈ 0.439 µM) | 0.5 µg/mL (≈ 0.439 µM) | ≤ 0.125 µg/mL | ≤ 0.125 µg/mL | ≤ 0.125 µg/mL | ≤ 0.125 µg/mL | ≤ 0.125 µg/mL | 1 µg/mL (≈ 0.878 µM) |
| CC[C@H]1OC(=O)[C@H](C)[C@@H](O[C@H]2C[C@@](C)(OC)[C@@H](OC(=O)CCN(C)CCNc3cc4c(cc3F)c(=O)c(C(=O)O)cn4C3CC3)[C@H](C)O2)[C@H](C)[C@@H](O[C@@H]2O[C@H](C)C[C@H](N(C)C)[C@H]2O)[C@](C)(O)C[C@@H](C)CN(C)[C@H](C)[C@@H](O)[C@]1(C)O | 1 µg/mL (≈ 0.891 µM) | 2 µg/mL (≈ 1.78 µM) | ≤ 0.125 µg/mL | ≤ 0.125 µg/mL | 0.25 µg/mL (≈ 0.223 µM) | 0.25 µg/mL (≈ 0.223 µM) | 2 µg/mL (≈ 1.78 µM) | 4 µg/mL (≈ 3.56 µM) |
| CC[C@H]1OC(=O)[C@H](C)[C@@H](O[C@H]2C[C@@](C)(OC)[C@@H](OC(=O)CCN(C)CCNc3cc4c(=O)c(C(=O)OC)cn(C5CC5)c4cc3Cl)[C@H](C)O2)[C@H](C)[C@@H](O[C@@H]2O[C@H](C)C[C@H](N(C)C)[C@H]2O)[C@](C)(O)C[C@@H](C)CN(C)[C@H](C)[C@@H](O)[C@]1(C)O | 16 µg/mL (≈ 13.9 µM) | > 64 µg/mL | ≤ 0.125 µg/mL | ≤ 0.125 µg/mL | 0.5 µg/mL (≈ 0.434 µM) | 0.5 µg/mL (≈ 0.434 µM) | 1 µg/mL (≈ 0.867 µM) | 8 µg/mL (≈ 6.94 µM) |
| CC[C@H]1OC(=O)[C@H](C)[C@@H](O[C@H]2C[C@@](C)(OC)[C@@H](OC(=O)CCN(C)CCNc3ccc4c(c3)c(=O)c(C(=O)O)cn4C3CC3)[C@H](C)O2)[C@H](C)[C@@H](O[C@@H]2O[C@H](C)C[C@H](N(C)C)[C@H]2O)[C@](C)(O)C[C@@H](C)CN(C)[C@H](C)[C@@H](O)[C@]1(C)O | 1 µg/mL (≈ 0.905 µM) | 1 µg/mL (≈ 0.905 µM) | 0.5 µg/mL (≈ 0.453 µM) | ≤ 0.125 µg/mL | 0.25 µg/mL (≈ 0.226 µM) | ≤ 0.125 µg/mL | ≤ 0.125 µg/mL | 4 µg/mL (≈ 3.62 µM) |
| CC[C@H]1OC(=O)[C@H](C)[C@@H](O[C@H]2C[C@@](C)(OC)[C@@H](OC(=O)CCNCCNc3cc4c(=O)c(C(=O)O)cn(C5CC5)c4cc3Cl)[C@H](C)O2)[C@H](C)[C@@H](O[C@@H]2O[C@H](C)C[C@H](N(C)C)[C@H]2O)[C@](C)(O)C[C@@H](C)CN(C)[C@H](C)[C@H]2OC(=O)O[C@@]21C | 0.5 µg/mL (≈ 0.434 µM) | 1 µg/mL (≈ 0.869 µM) | ≤ 0.125 µg/mL | ≤ 0.125 µg/mL | ≤ 0.125 µg/mL | ≤ 0.125 µg/mL | ≤ 0.125 µg/mL | 2 µg/mL (≈ 1.74 µM) |
| CC[C@H]1OC(=O)[C@H](C)[C@@H](O[C@H]2C[C@@](C)(OC)[C@@H](OC(=O)CCNCCNc3cc4c(cc3F)c(=O)c(C(=O)O)cn4C3CC3)[C@H](C)O2)[C@H](C)[C@@H](O[C@@H]2O[C@H](C)C[C@H](N(C)C)[C@H]2O)[C@](C)(O)C[C@@H](C)CN(C)[C@H](C)[C@H]2OC(=O)O[C@@]21C | 0.25 µg/mL (≈ 0.22 µM) | 1 µg/mL (≈ 0.882 µM) | ≤ 0.125 µg/mL | ≤ 0.125 µg/mL | ≤ 0.125 µg/mL | ≤ 0.125 µg/mL | ≤ 0.125 µg/mL | 2 µg/mL (≈ 1.76 µM) |
